FAS TE block: blocks the thioesterase domain of human fatty acid synthase; P49327; recombinant FAS-TE, OMFH fluorogenic substrate, fluorescence endpoint; inhibition, % at 15 µM; 0.67% of 360,000 active; AID 602261;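 active means compounds whose normalised, plate-corrected inhibition of enzyme fluorescence in the single-dose primary screen is 50% or more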;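 further: 0% = DMSO with enzyme and 100% = substrate without enzyme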
SENP1 FRET inh: SENP1 (human) catalytic domain inhibition. recombinant SENP1 catalytic domain, CyPet-SUMO1-YPet FRET cleavage. inhibition, % at 10 µM. 0.21% of 360,000 active. AID 624204;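 active means inhibition at least 30% at 10 µM, raw YFP signal under a set limit, fluorescence ratio 0.5 to 1.5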;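 further: 0% = enzyme with DMSO and 100% = no enzyme wells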
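material = recombinant human SENP1 catalytic domain, His6-tagged | quantity = 20 pM enzyme | reagent = 25 nM SUMO1 FRET substrate | compound dosing = 10 µM single point, 0.5% DMSO | timing = 50 min enzyme reaction, room temperature, light-protected | detection = FRET, CFP and YFP emission | control set = no-enzyme low, enzyme-DMSO high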
Arrestin-AP2 inh: inhibitors of human beta-arrestin and AP2 interaction; FITC-arrestin peptide / GST-AP2 beads, flow cytometry; AP2 beta2 appendage carries R879A mutation; 0.31% of 340,000 active; inhibition, % at 10 µM;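 active means inhibition above a set limit, near 3 SD of compounds lacking own fluorescence, cut at about 54% in these data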;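 further: plate controls were DMSO wells for no effect and 5 µM unlabelled arrestin peptide for full effect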
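Assay system: GST-AP2 R879A bound to glutathione beads, E. coli-expressed; Medium: PBS with 0.05% Tween 20 and 0.1% BSA; Also added: fluorescein-tagged arrestin peptide at 50 nM final; Timing: 12 min plus 1 h, RT; Measured by: flow cytometry, FL1 (488/535 nm); Evaluation: percent drop in bead-associated FITC signal.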
JMJD2C inh: human JMJD2C demethylase inhibition; GST-JMJD2C(1-420) H3K9me3 demethylation, DELFIA europium; AID 2099; Q9H3R0; inhibition, % at 2.35 µM; 0.069% of 330,000 active;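 active means more than half of a compound's replicate wells show inhibition beyond 50%, single wells judged on their own value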;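 further: signal counts dimethyl H3K9 product captured on neutravidin plate; 0% = median of DMSO wells and 100% = 0.3 times that DMSO median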
Arr-AP2 CP1: blocks beta-arrestin peptide binding to human AP2; GST-AP2 beads, FITC arrestin peptide binding, flow cytometry; GST-fused beta2-adaptin appendage, R879A mutant; shares compounds with Arrestin-AP2 inh; AID 504908; 2% of 1,300 active; inhibition, % at 10 µM;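 active means inhibition above a set limit, roughly 3 SD of non-fluorescent compound noise, cut at about 38% in these data; inactive means inhibition at or below that limit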;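 further: loss of bead fluorescence from 50 nM FITC arrestin peptide bound to appendage; 0% = negative control wells and 100% = excess unlabelled arrestin peptide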
GST-FITC bead: disrupts GST binding to glutathione beads, arrestin-AP2 artifact; shares compounds with Arrestin-AP2 inh; GST-fluorescein binding to GSH beads, fluorescence, counter-screen; inhibition, % at 10 µM; 2% of 1,300 active;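 active means inhibition above 50%, about 3 SD of the inhibition seen with non-fluorescent compounds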;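 further: fluorescein maleimide labelled GST captured on 4 micron glutathione beads; higher means more loss of bead fluorescence from quenching or blocked binding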
* = called active by the depositor; . = no result shown. Compounds with a hit are over-represented: about 1.1% of the library has one in this group of screens.

SMILES | FAS TE block | SENP1 FRET inh | Arrestin-AP2 inh | JMJD2C inh | Arr-AP2 CP1 | GST-FITC bead
CCOC(=O)C1CCN(c2cc3c(cc2NC(=O)c2cc(OC)ccc2Br)n(C)c(=O)n3C)CC1 | 20 | -19 | -2 | -1 | -4 | -7
Cc1cc(S(=O)(=O)NC(C)C)ccc1OCC(=O)Nc1ccc2c(c1)OCCO2 | -4 | 2 | 63* | -18 | 23 | -7
Cc1cccc(OCC(=O)NCc2nc(-c3ccccc3)no2)c1 | 7 | -1 | 32 | -13 | . | .
CC(C)OC(=O)CC(=O)c1sc2nc3c(cc2c1N)CN(C)CC3 | . | . | . | 5 | . | .
C/C(=N\NC(=O)c1cc(-c2ccncc2)nc2ccccc12)c1ccc(N2CCOCC2)cc1 | 1 | 3 | 111* | -9 | -13 | 0
CCc1ccc(CN(C)C(=O)c2cc(S(=O)(=O)N3CCOCC3)ccc2N2CCCC2)cc1 | 6 | 3 | -4 | -8 | -15 | -4
O=C1[C@H]2[C@@H](c3ccc(F)cc3)N3C(=O)N(c4cccc(Br)c4)C(=O)[C@@]3(Cc3ccc(Cl)cc3)[C@H]2C(=O)N1C1CCCCC1 | 35 | 3 | 5 | -14 | . | .
O=C(CCN1CCN(Cc2ccccc2)CC1)NNC(=O)Cc1ccc(Cl)c(Cl)c1 | 4 | -2 | . | -3 | . | .
Cc1cccc(C(=O)N/C(=C\c2ccco2)C(=O)N2CCCCCC2)c1 | -5 | 3 | -21 | -17 | . | .
CC(C)NC(=O)NC(=O)CSc1nnc(C(F)(F)F)n1C | -4 | 7 | 66* | -8 | -3 | -7
COc1ccccc1OCC(=O)Nc1ccc2c(c1)OCO2 | -2 | -6 | 15 | 6 | . | .
CCCCOC(=O)Nc1cc(C)c(Cl)cc1OC | 9 | 5 | 8 | -1 | . | .
Cc1ccc(OCCC(=O)Nc2ccc3c(c2)OCCCO3)cc1 | 6 | 0 | 0 | -11 | 3 | -2
O=C(c1ccco1)N1CCCC(N2CCN(c3ccccc3F)CC2)C1 (stereo not given) | -3 | 0 | -16 | -4 | . | .
CC(C)Cn1c(N)c(C(=O)COC(=O)c2ccc(Cl)cc2)c(=O)n(C)c1=O | 16 | -8 | -11 | -11 | . | .
O=C(Nc1ccccc1)Nc1ccc(S(=O)(=O)N2CCCCC2)cc1 | 10 | -2 | 0 | 38 | . | .
C=CCOc1c(CNc2ccc3[nH]c(=O)[nH]c3c2)cccc1OC | -3 | -2 | 20 | 3 | . | .
Nc1cc2c3c(cccc3c1)C(=O)N(CCN1CCCC1)C2=O | -11 | 38 | -6 | 8 | . | .
Cc1ccccc1C(=O)Nc1c(C(=O)N(CCN(C)C)Cc2ccco2)oc2ccccc12 | -5 | 1 | 58* | 8 | -6 | 2
COc1ccc(Cl)cc1NC(=O)NCCN1CCNC1=O | -6 | 0 | 60* | 5 | 8 | -2
CC12CCC(=O)N1C(C(=O)OCC(=O)Nc1ccc(C(F)(F)F)cc1)CS2 (stereo not given) | 2 | 2 | 10 | . | -4 | -6
Cc1ccc2c(c1)C(=O)CCN2 | -8 | 30 | 26 | 1 | . | .
O=C(CCc1nnc2ccc(NCc3ccco3)nn12)Nc1ccccn1 | -4 | -10 | 7 | 6 | . | .
CC(=O)N(C)c1ccc(NC(=O)c2ccc([N+](=O)[O-])cc2Cl)cc1 | -12 | 1 | 69* | -3 | 3 | -4
C=C1CCN(c2ccc(C(=O)NCc3ccc(C)cc3)cc2[N+](=O)[O-])CC1 | 18 | 0 | 7 | 3 | . | .
SMILES | FAS TE block | SENP1 FRET inh | Arrestin-AP2 inh | JMJD2C inh | Arr-AP2 CP1 | GST-FITC bead
Cc1cccc(NC(=O)CNC(=O)Cc2ccc(S(=O)(=O)N3CCOCC3)s2)c1C | -6 | -7 | 27 | 7 | . | .
C[C@H](CO)N1C[C@H](C)[C@@H](CN(C)C(=O)C2CCCCC2)OCc2cn(nn2)CCCC1=O | -8 | 0 | . | . | . | .
COc1ccc(Nc2ncccc2C(=O)NCc2ccccc2)cc1 | 15 | -1 | 58* | -5 | 0 | -1
O=C(NCC1(N2CCOCC2)CCCCC1)c1cccc(S(=O)(=O)Nc2ccc(F)cc2)c1 | 5 | 2 | -8 | 7 | -2 | -1
CCc1ccccc1NC(=O)Nc1cnccn1 | -2 | -1 | 45 | 10 | -12 | -6
COC(=O)C1(Cc2ccccc2)NC(c2ccc(F)cc2)C2C(=O)N(C)C(=O)C21 (stereo not given) | 1 | 2 | 7 | 2 | . | .
CCOc1ccccc1N(CC(=O)Nc1cccnc1)S(=O)(=O)c1ccc(C)cc1 | 2 | 2 | -12 | -2 | . | .
O=C(NCc1cccc(C(F)(F)F)c1)c1ccc2sc([C@@H]3O[C@H](CO)[C@H](O)[C@H](O)[C@H]3O)nc2c1 | -4 | 1 | . | . | . | .
c1ccc(-c2nnc3nc(N4CCCCC4)nc(N4CCCCC4)n23)cc1 | 27 | 2 | -14 | . | . | .
O=c1ccn(Cc2ccccc2)c2ccccc12 | -11 | 0 | 7 | 2 | . | .
CCc1ccc(N2CC(C(=O)OCc3csc(CC(=O)Nc4ccccc4C)n3)CC2=O)cc1 (stereo not given) | -3 | -2 | 62* | 1 | 16 | 7
Cc1ccc(Cl)cc1N1CCN(C(=O)CSc2ccsc2[N+](=O)[O-])CC1 | 37 | -38 | -4 | -1 | . | .
O=C(NCc1ccccc1OC(F)(F)F)C1CCC(=O)N(CCc2ccccn2)C1 (stereo not given) | -2 | 0 | 58* | 0 | 3 | -2
N#Cc1ccc(CSc2ccccn2)c(Cl)c1 | 14 | 0 | 63* | -5 | -6 | -7
Cc1ccc2c(CC(=O)Nc3cccc(S(=O)(=O)N4CCOCC4)c3)coc2c1 | 18 | 2 | 28 | 5 | . | .
Cc1nn(-c2ccccc2)c(Cl)c1/C=N/NC(N)=O | -6 | 3 | 7 | 1 | . | .
Cc1ccc(Nc2c(-c3ccc(C)o3)nc3ncccn23)cc1 | 1 | 50 | -11 | -8 | . | .
COc1ccc(OCC(=O)Nc2cc3c(cc2C(=O)O)OCCCO3)cc1 | -4 | 0 | 4 | 25 | . | .
COc1ccc(CCCNC(=O)C2CCC(=O)N(Cc3ccccc3F)C2)cc1 (stereo not given) | -6 | -1 | -7 | 2 | -13 | -2
COc1ccc(OC)c(NC(=O)c2ccc(CN(c3cc(Cl)ccc3C)S(=O)(=O)c3ccccc3)cc2)c1 | 34 | 2 | 82* | 14 | 9 | -3
CCc1ccc2[nH]c(=O)c(CN(CCN(CC)CC)C(=S)NCc3ccco3)cc2c1 | 0 | -5 | 55* | 1 | 9 | -7
COc1cccc(CNc2ccc3[nH]c(=O)[nH]c3c2)c1OCc1ccc(F)cc1 | 6 | -50 | 55* | 6 | 18 | 13
O=C(Nc1ccc(COc2ccccc2)cc1)Oc1ccccc1N1CCOCC1 | 2 | 2 | -2 | 6 | . | .
CC/C(=N\NC(=S)NC(C)C)c1ccc(OC)c(OC)c1 | 2 | 1 | 56* | 1 | 2 | -3
